Screening data (PubChem BioAssay)
eIF4H FP inh – inhibitors of RNA binding by human eIF4H; 290,000 compounds, 0.94% hits; inhibition, % at 35 µM; AID 2012; eIF4H fluorescence polarization binding assay; Q15056;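 further: calls also rest on retests at 20 µM and on dose response follow-up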
MT1-MMP act inh – blocks activation of human MT1-MMP. GFP/RFP ratio change, % at 20 µM. HT1080 RFP-PRO-GFP cells, GFP/RFP ratio fluorescence, overnight; percent of plate control window, DMSO zero. P50281. 360,000 compounds, 0.061% hits;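 active means GFP/RFP ratio change of at least 30% with cell ATP level not reduced by more than half and red fluorescence within 50% of control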
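Material: RFP-PRO-GFP reporter HT1080 cells. Dosing: single-point 20 µM compound, 1% DMSO. Controls: DMSO and RFP-L50D-GFP cell wells. Timing: cells overnight before dosing, compound overnight, 37 °C, 5% CO2. Measure: GFP/RFP fluorescence ratio.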
SKN-1 block – C. elegans SKN-1 inhibition; C. elegans VP596 Pgst-4::GFP/RFP ratio, acrylamide-induced, 24 h; inhibition, % at 21.8 µM; 360,000 compounds, 0.49% hits; AID 624304;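 active means interference check ratio from 0.5 to 1.5 plus GFP to RFP signal ratio inhibition reaching or exceeding a fixed threshold, cut at about 30% in these data, passing the limit was not always enough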
PABP polyA inh – PABP-poly(A) binding inhibition; P11940; PABP-poly(A) RNA binding, fluorescence polarization; calls only at 35 µM; 290,000 compounds, 1% hits; AID 2014;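 further: calls also rest on retests at 20 µM and on dose response follow-up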
PABP1 MLLE inh – inhibitors of microRNA-mediated deadenylation, human PABP1 MLLE binding | P11940 | GST-MLLE / FITC-PAM2 fluorescence polarization | inhibition, % at 20 µM | 360,000 compounds, 0.36% hits | AID 588489; in the data active means inhibition above about 35%, passing the limit was not always enough
Hits are given with their value; – = inactive; ? = inconclusive; · = no result shown; + = active, no number. This is a sample that favours compounds with a hit; in the whole collection about 1.8% have one here. Unless noted, how the calls were made is not given here.

SMILES	eIF4H FP inh	MT1-MMP act inh	SKN-1 block	PABP polyA inh	PABP1 MLLE inh
COC(=O)c1sc2ccccc2c1N	–	–	–	–	–
COCCn1cnnc1SCC(=O)Nc1ccccc1C(=O)Nc1ccc2c(c1)OCO2	5.6	–	–	–	–
O=C(NCc1ccco1)c1ccc([N+](=O)[O-])o1	89	–	–	+	–
COc1cccc(-c2cc3nc(C)c(C)c(N4CCN(C(=O)c5ccoc5)CC4)n3n2)c1	·	–	–	·	–
CC(C)(C)OC(=O)N1Cc2ccccc2C[C@H]1C(=O)NC1CCCC1	–	–	–	–	–
O=C(CN1CCN(c2ccc(F)cc2)CC1)Nc1ccccc1Br	–	–	–	–	–
c1coc(-c2nnc(-c3ccco3)nn2)c1	99	–	–	+	38
CCCN(CCC)C(=S)NC(=O)c1ccc(-c2ccccc2)cc1	–	–	–	–	39
O=C(Nc1ccccc1OC(F)F)c1cc2c(s1)CCC2	83.7	–	–	–	–
N#Cc1ccsc1NC(=O)CN1C(=O)NC2(CCCCC2)C1=O	–	–	–	+	–
CC(=O)NC(c1ccccc1)c1cc(Cl)c2cccnc2c1O (stereo unspecified)	–	–	–	–	–
COc1ccccc1-c1c(C(F)(F)F)oc2cc(OC(=O)c3cccc([N+](=O)[O-])c3C)ccc2c1=O	–	–	36	–	–
CC1CCC(C(C)C)C(OCC(O)CN2CCCC(C)C2)C1 (stereo unspecified)	–	–	–	–	–
Cc1cc(C)nc(N2C(=O)CC(C(C)c3ccccc3)C2=O)n1 (stereo unspecified)	–	–	36.7	–	–
CC(C)C(C(=O)O)N1C(=O)/C(=C/c2cccn2C)SC1=S (stereo unspecified)	?	–	–	–	–
COc1cc(C(O)c2nc(-c3cccc(NC(C)=O)c3)cs2)ccc1F (stereo unspecified)	·	–	–	·	–
COc1cc2c(ccc3cc(OC)c(OC)c(O)c32)cc1O	74	–	–	+	–
CCCNC(=O)C1(C)CCCN(C(=O)c2cccc(OC(F)(F)F)c2)C1 (stereo unspecified)	·	–	–	·	–
O=C1CN(c2ccccc2)C(=S)N1C(=O)c1ccc(Br)cc1	–	–	–	–	–
COc1ccccc1N(C(C)=O)C1=C(Cl)C(=O)c2ccccc2C1=O	·	–	–	·	39
COc1ccc(NC(=O)N(C)C[C@H]2Oc3ncc(Br)cc3C(=O)N([C@H](C)CO)C[C@@H]2C)cc1	·	–	–	·	–
COc1ccc(CCNC(=O)CCc2nnc(Cc3ccc4c(c3)OCO4)o2)c(OC)c1	–	–	–	–	–
O=C(COC(=O)C1C2CC3OC(=O)C1C3C2)Nc1ccc(Cl)cc1 (stereo unspecified)	–	–	–	–	–
C/C(=N/NS(=O)(=O)c1ccc(C)cc1C)c1c[nH]c2ccccc12	–	–	–	–	–
O=C(N/N=C/C1CC=CCC1)c1ccc(O)cc1O (stereo unspecified)	–	–	–	–	–
SMILES	eIF4H FP inh	MT1-MMP act inh	SKN-1 block	PABP polyA inh	PABP1 MLLE inh
CN(C)S(=O)(=O)c1cccc(NC(=O)COC(=O)c2cccnc2Cl)c1	·	–	–	·	–
COc1cccc(C=Nc2ccc(N3CCOCC3)cc2)c1O	–	–	–	–	–
COc1ccccc1NC(=O)CSc1nnc(-c2ccncc2)o1	–	–	40.3	–	–
Cc1ccc(NC(=O)Nc2nnc(CSCCOc3ccc(Cl)cc3)s2)cc1	–	–	–	+	–
CC(C)Cn1c(N)c(C(=O)CSc2nnc(C3CC3)n2C2CC2)c(=O)n(C)c1=O	·	–	–	·	–
O=C(COC(=O)c1ccc(O)cc1)Nc1ccccc1	–	–	–	–	–
COc1ccccc1N=Nc1c(O)[nH]c2ccc(Br)cc12	?	–	49.9	?	–
Fc1ccc(-n2nnc(-c3ccccc3Cl)n2)cc1	–	–	–	–	–
CCc1c(C)nc2cc(-c3ccccc3)[nH]n2c1=O	–	–	36	–	–
O=[N+]([O-])c1ccccc1CNc1ccc(F)c(Cl)c1	–	–	–	+	–
Cc1ccc(S(=O)(=O)N2C[C@H]3[C@H]4C(=O)N(c5ccccc5)C(=O)[C@H]4CC(=O)[C@H]3[C@@H]2c2ccccc2F)cc1	·	–	–	·	–
COc1ccc(N2C(=O)CC(C#N)=C2N)cc1	–	–	–	–	–
COc1ccc(C2=Nc3cccc4cccc(c34)N2)cc1	78	–	–	–	–
COc1ccc(N2CCN(C(=O)COC(=O)COc3ccc(C#N)cc3)CC2)cc1	·	–	–	·	–
CC(=O)Nc1ccc(SCC(=O)NC(=O)c2ccc(S(=O)(=O)N(C)C)cc2)cc1	·	–	–	·	40
COc1ccccc1N1C(=O)N(C(C)=O)C2C1Nc1ccccc1N2C (stereo unspecified)	78	–	–	+	–
CCc1ccc(N/C(SC)=C(/C#N)C(N)=O)cc1	–	–	–	–	–
O=c1[nH]c(C(Cl)Cl)nc2sc3c(c12)CCN(Cc1ccccc1)C3	78	–	–	+	–
O=C(O)COc1ccc2nsnc2c1Cl	–	–	–	–	–
CC(C)NS(=O)(=O)c1ccc(NC(=O)C(C)OC(=O)CCC(=O)c2cccs2)cc1 (stereo unspecified)	·	–	–	·	–
O=C1C=C(NNC(=O)c2cccnc2)CC(c2ccco2)C1 (stereo unspecified)	?	–	–	–	45
COC(=O)C1=C(C(=O)OC)C(c2ccccc2O)c2sc(=O)[nH]c2S1 (stereo unspecified)	–	–	–	–	45
CCOC(=O)c1ccc[n+](CC(=O)c2ccc(OC)cc2)c1	–	–	–	–	–
Cc1ccc(/C=C/c2ccc3cccc(O)c3n2)s1	–	–	34.7	–	–
O=C(CSc1nc(O)c(Cc2ccccc2)c(=O)[nH]1)c1ccccc1	–	–	–	–	41
SMILES	eIF4H FP inh	MT1-MMP act inh	SKN-1 block	PABP polyA inh	PABP1 MLLE inh
COC(=O)c1ccc(N/C=C/C(=O)c2ccccc2)cc1	–	–	–	–	–
O=C(O)C1Nc2c(Cl)cc(Cl)c(Cl)c2C2C=CCC12 (stereo unspecified)	·	–	–	·	–
N=C1/C(=C\c2ccc(-c3ccc(C(=O)O)cc3)o2)C(=O)N=C2SC=C(c3ccccc3)N12	69.5	–	–	–	–
COc1ccc(NC(=O)c2cc3ccc(O)cc3o/c2=N\O)cc1	–	–	–	–	–
CCN(CC(O)CON=C1c2ccccc2-c2ccccc21)S(=O)(=O)c1ccc(C)cc1 (stereo unspecified)	80	–	–	+	–
CCOc1ccccc1NC(=O)CSc1nnc(-c2cccnc2)o1	·	–	–	·	50.4
Cc1cccc(CNC(=O)C2CCC(=O)N(CC3CCCCC3)C2)c1 (stereo unspecified)	·	–	–	·	–
CN(C)c1cccc(C(=O)OCc2cc(=O)oc3cc(O)ccc23)c1	88	–	–	+	–
COc1ccc(/C=N/Nc2cc(N3CCCC3)nc(N3CCCC3)n2)cc1	–	–	–	–	54
Cc1ccc(S(=O)(=O)N2C[C@H]3[C@H]4C(=O)N(c5ccccc5)C(=O)[C@H]4CC(=O)[C@H]3[C@@H]2c2cccc3ccccc23)cc1	·	–	36	·	–
N#CC1=C(N)N(c2ccc(F)cc2)C2=C(C1c1ccc(O)cc1)S(=O)(=O)CC2 (stereo unspecified)	–	–	35	–	–
